This note sets out measurements from ChEMBL document CHEMBL4680093 (J Med Chem, 2016).

Some results are limits rather than exact numbers.

One series deals with Erythrocyte. The series can be described thus: Genotoxicity in mouse erythrocytes by micronucleus test. It is filed as toxicity, cell-based.
Series [1] in a line: Reduction in nonfasting blood glucose level in C57BL/6-Lep^ob (ob/ob) mouse at 20 mg/kg, po dosed once daily for 25 days relative to control. Also noted: scale not given: the % may be the effect or the level left. Particulars: time 25 day.
The target of a further series is T1, Glucocorticoid receptor (Homo sapiens, UniProt P04150).
T1 sequence (P04150 whole entry): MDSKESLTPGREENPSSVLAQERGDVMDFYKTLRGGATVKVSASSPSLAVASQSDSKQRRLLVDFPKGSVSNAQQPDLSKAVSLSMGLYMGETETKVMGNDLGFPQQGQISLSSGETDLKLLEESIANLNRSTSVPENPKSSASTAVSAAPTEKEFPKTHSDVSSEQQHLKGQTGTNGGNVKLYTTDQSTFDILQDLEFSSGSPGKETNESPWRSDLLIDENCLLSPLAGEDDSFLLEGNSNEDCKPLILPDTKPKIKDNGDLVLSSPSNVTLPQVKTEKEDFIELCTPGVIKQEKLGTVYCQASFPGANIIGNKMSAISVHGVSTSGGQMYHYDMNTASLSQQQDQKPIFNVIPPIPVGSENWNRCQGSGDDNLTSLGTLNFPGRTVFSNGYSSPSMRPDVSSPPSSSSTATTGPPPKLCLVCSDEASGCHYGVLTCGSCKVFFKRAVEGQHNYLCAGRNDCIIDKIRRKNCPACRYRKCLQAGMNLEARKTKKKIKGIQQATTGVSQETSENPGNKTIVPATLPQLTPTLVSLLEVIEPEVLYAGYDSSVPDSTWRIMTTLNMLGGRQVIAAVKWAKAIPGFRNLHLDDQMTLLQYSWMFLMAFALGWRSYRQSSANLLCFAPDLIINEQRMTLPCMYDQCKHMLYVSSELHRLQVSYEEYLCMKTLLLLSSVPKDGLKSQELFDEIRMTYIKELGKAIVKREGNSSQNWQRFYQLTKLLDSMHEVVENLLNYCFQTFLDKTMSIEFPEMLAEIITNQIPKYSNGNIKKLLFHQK
The series can be described thus: Antagonist activity at glucocorticoid receptor (unknown origin).

A short description of series [2]: Cmax in mouse at 5 mg/kg, po. In kind it is ADME, organism-based. Also noted: route oral, dose 5 mg/kg. The settings on record: in vivo.
For series [3], the target named is T2, UDP-glucuronosyltransferase 1A1 (Homo sapiens, UniProt P22309).
T2 sequence (P22309 whole entry): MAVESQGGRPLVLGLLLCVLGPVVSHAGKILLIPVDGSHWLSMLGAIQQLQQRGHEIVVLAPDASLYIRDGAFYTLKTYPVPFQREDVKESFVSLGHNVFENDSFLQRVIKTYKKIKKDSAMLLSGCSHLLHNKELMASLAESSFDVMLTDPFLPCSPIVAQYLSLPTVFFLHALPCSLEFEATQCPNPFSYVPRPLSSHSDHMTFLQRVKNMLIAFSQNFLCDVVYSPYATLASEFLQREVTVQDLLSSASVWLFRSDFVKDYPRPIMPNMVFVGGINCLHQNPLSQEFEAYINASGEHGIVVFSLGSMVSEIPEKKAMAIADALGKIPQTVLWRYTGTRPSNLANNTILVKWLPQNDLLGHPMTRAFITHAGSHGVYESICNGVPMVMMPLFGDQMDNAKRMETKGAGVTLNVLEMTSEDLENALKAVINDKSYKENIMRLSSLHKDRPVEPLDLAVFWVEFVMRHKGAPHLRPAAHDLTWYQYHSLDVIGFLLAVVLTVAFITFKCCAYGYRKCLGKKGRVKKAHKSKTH
Put plainly: Inhibition of UGT1A1 (unknown origin). In kind it is ADME.

The nature of series [4]: Oral bioavailability in dog at 4 mg/kg. It is filed as ADME, organism-based, Canis lupus familiaris. Particulars: in vivo. Put shortly: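 Single-dose PK study. The iv dose was given in 10% hydroxypropyl-β-cyclodextrin and the oral dose in 0.5% methylcellulose/1% Tween80. Mouse and rat received 1 mg/kg iv and 5 mg/kg po. Dog received 0.5 mg/kg iv and 4 mg/kg po. CL, Vss, t1/2, AUC, Cmax, tmax and F were derived.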

The nature of series [5]: AUC in dog at 0.5 mg/kg, iv. In kind it is ADME, organism-based, Canis lupus familiaris. Also noted: dose 0.5 mg/kg. Particulars: in vivo.
A further series deals with Cytochrome P450 2C9 (Homo sapiens, UniProt P11712). The series can be described thus: Inhibition of CYP2C9 in pooled human liver microsomes using diclofenac as substrate in presence of NADPH incubated for 10 mins by LC-MS/MS analysis.
Sequence of Cytochrome P450 2C9 (P11712 whole entry): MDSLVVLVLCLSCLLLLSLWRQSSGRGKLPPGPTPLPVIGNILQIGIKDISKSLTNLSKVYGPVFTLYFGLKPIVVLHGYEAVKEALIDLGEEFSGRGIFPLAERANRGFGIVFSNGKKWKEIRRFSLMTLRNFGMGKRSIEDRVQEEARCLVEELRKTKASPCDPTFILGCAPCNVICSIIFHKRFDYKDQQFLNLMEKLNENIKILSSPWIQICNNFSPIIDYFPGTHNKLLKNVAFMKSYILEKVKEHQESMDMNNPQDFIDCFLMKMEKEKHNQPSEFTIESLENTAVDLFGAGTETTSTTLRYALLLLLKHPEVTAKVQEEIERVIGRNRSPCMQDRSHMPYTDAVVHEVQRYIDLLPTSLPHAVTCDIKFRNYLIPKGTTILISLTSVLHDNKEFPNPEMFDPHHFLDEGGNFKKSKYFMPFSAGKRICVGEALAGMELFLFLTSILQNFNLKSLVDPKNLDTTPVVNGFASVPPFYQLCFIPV
Series [6] is described as follows: Toxicity in dog assessed as induction of abnormal changes in respiratory system up to 400 mg/kg, po. Particulars: in vivo. In kind it is organism-based, Canis lupus familiaris. The procedure, abridged: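 Dogs fitted with telemetry were given oral doses of up to 400 mg/kg. Cardiovascular and respiratory systems were monitored for abnormal changes.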
The nature of series [7]: In-vivo inhibition of 11beta-HSD1 activity in C57BL/6 mouse epididymal fat assessed as reduction in cortisone to-cortisol conversion at 10 mg/kg, po measured after 2 hrs by ELISA. In kind it is functional. The settings on record: C57BL/6, Epididymal fat pad. Put shortly:
(§1)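 Male C57BL/6 mice dosed orally once at 3, 10 or 30 mg/kg in sterile water containing 0.5% methylcellulose and 1% Tween80, then sacrificed at 2 or 6 h. Liver and epididymal fat pads incubated ex vivo in culture medium containing cortisone. Cortisol formed was measured by ELISA and reported as % inhibition versus vehicle.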
For orientation: In an ELISA, binding on a coated surface is turned into a signal by an enzyme label.

The nature of series [8]: In-vivo inhibition of 11beta-HSD1 activity in C57BL/6 mouse liver assessed as reduction in cortisone to-cortisol conversion at 30 mg/kg, po measured after 2 hrs by ELISA. In kind it is functional. The settings on record: C57BL/6, Liver. The procedure, abridged:
as §1

For `C[C@@H]1CN(c2ccc(S(C)(=O)=O)cc2F)CCN1c1nccc(C(=O)NC2C3CC4CC2CC(O)(C4)C3)n1` (stereo partly specified), the Activity result in the series with Erythrocyte is “Non-Toxic”; in [1], 26%; in series [6], “Non-Toxic”. In addition, the EC50 (commonly the concentration needed to bring the measured effect to its halfway point) at Glucocorticoid receptor is more than 5 µM. In series [2], the highest level (Cmax) was 2210 ng/mL. Also, the half-maximal inhibitory concentration (IC50) – broadly, the point on the concentration scale where inhibition reaches its midpoint – in series [3] was 5.6 µM; at Cytochrome P450 2C9, more than 10 µM. For the same compound, in [4], the bioavailability (as a rule, the share of a dose that reaches the circulation, judged against a reference dose that is usually intravenous) turned out to be 98%. Moreover, the AUC (commonly concentration integrated over time) in series [5] was 1470 ng·h/mL. The inhibition in vivo (as a rule, the share of the control response that was lost under treatment) at 10 mg/kg in series [7] is 88%. The inhibition in vivo at 30 mg/kg in series [8] was determined as 91%.
